How the values were obtained:
[1] = target: T1, Fatty-acid amide hydrolase 1 (Rattus norvegicus, UniProt P97612); test: Inhibition of FAAH in rat brain homogenates pre-incubated for 10 mins before addition of [3H]anandamide and [3H]AEA substrates for 30 mins by liquid scintillation counting; format: tissue-based; conditions: read-out: IC50
T1 sequence (P97612 whole entry): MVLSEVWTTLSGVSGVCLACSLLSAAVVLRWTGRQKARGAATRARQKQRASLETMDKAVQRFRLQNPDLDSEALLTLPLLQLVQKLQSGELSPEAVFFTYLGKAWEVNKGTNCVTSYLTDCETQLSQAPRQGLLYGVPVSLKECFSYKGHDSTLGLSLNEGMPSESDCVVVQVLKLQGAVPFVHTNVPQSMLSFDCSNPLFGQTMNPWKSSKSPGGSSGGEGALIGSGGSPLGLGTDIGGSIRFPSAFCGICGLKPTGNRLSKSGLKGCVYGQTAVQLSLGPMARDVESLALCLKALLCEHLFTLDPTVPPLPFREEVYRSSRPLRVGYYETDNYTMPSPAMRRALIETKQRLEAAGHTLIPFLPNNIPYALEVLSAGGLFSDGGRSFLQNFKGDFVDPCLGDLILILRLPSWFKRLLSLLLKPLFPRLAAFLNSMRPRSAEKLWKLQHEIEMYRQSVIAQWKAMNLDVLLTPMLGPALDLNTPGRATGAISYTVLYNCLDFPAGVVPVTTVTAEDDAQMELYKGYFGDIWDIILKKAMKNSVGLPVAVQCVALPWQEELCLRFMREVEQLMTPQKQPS
Outline: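 Rat whole-brain homogenate (50 ug protein/sample) in 50 mM TRIS pH 7.4, 0.05 % fatty acid free BSA; inhibitor pre-incubated 10 min, then 1 uM unlabelled AEA plus 0.6 nM [3H]-AEA added for 30 min at 37°C. Stopped with cold 1:1 CHCl3/MeOH; aqueous phase counted.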

[2] = target: T2, Prostaglandin G/H synthase 2 (Ovis aries, UniProt P79208); test: Inhibition of sheep COX2 pre-incubated for 5 mins before […] substrate addition by peroxidase activity detection based oxygen electrode assay
T2 sequence (P79208 whole entry): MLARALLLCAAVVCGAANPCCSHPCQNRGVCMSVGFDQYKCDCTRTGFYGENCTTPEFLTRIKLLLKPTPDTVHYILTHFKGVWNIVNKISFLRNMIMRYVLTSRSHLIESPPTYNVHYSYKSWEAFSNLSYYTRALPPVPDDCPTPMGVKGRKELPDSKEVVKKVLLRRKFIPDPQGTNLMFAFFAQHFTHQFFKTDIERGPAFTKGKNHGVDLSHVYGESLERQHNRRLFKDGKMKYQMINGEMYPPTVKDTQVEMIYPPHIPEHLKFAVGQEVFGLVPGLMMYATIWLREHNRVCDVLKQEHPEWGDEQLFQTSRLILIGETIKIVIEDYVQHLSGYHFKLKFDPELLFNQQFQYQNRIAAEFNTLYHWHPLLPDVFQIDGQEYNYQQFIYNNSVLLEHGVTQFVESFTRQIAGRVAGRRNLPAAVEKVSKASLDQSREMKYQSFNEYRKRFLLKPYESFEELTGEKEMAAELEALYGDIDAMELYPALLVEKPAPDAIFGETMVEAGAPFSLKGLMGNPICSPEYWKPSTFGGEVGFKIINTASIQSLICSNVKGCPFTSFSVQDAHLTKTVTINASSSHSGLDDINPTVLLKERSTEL

[3] = target: T3, Prostaglandin G/H synthase 1 (Ovis aries, UniProt P05979); test: Inhibition of ovine COX1 pre-incubated for 10 mins before arachidonic acid substrate addition by enzyme immunoassay
T3 sequence (P05979 whole entry): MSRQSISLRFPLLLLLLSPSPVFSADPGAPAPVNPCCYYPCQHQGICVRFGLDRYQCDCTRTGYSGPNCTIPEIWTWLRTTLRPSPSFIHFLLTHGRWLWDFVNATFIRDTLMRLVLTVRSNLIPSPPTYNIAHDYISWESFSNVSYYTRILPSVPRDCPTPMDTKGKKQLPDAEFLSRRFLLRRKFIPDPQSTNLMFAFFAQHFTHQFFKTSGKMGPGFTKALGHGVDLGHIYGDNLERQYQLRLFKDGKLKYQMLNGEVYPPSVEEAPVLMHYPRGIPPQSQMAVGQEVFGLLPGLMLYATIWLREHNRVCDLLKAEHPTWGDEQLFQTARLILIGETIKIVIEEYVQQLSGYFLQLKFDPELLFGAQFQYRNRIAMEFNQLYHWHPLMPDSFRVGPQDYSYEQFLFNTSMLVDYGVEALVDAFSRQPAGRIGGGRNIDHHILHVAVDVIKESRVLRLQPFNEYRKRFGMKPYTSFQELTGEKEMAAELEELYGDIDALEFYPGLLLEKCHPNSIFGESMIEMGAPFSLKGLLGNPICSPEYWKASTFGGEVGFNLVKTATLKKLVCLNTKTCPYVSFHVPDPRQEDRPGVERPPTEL
Outline: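 Ovine COX-1 pre-incubated with inhibitor for 10 min at 37 °C, then 5 μM arachidonic acid for 2 min at 37 °C. Stopped with HCl; PGH2 reduced to PGF2α with SnCl2 and measured by competitive EIA (PG antibody, PG-acetylcholinesterase conjugate), absorbance at 412 nm.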

[4] = target: T1, Fatty-acid amide hydrolase 1; test: Inhibition of FAAH in Sprague-Dawley rat cerebellum membranes pre-incubated for 10 mins before addition of [3H]AEA substrate in presence of ethyl alcohol by liquid scintillation counting; format: cell membranes, Membrane
[5] = target: T4, Prostaglandin G/H synthase 2 (Homo sapiens) (UniProt P35354); test: Inhibition of human COX2 at 30 uM pre-incubated for 10 mins before substrate addition by enzyme immunoassay
T4 sequence (whole entry): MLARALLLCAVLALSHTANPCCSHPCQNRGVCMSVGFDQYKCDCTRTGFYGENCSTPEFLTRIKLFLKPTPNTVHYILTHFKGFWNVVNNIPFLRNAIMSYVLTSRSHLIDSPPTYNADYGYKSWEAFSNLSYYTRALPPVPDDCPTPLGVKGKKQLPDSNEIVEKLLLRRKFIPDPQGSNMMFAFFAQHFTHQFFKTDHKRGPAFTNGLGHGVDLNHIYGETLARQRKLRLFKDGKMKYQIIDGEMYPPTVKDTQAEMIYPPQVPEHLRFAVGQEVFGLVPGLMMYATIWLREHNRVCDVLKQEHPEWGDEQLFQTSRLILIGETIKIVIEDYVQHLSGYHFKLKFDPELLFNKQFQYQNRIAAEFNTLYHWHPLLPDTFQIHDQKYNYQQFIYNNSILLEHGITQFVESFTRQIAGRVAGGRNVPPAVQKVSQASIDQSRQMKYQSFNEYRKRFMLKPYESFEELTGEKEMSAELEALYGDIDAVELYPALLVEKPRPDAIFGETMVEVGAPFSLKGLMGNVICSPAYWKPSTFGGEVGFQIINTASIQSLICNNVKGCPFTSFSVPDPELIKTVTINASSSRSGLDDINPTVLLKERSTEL
Outline: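 Human COX-2 pre-incubated with inhibitor 10 min at 37 °C, then 5 μM arachidonic acid for 2 min at 37 °C. Reaction stopped with HCl, PGH2 reduced to PGF2α by SnCl2, and PGF2α quantified by competitive EIA with PG-acetylcholinesterase conjugate, absorbance 412 nm. Single test concentration 30 μM.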

[6] = target: T3, Prostaglandin G/H synthase 1; test: Inhibition of sheep COX1 pre-incubated for 5 mins before arachidonic acid substrate addition in presence of DMSO by peroxidase activity detection based oxygen electrode assay
[7] = target: T3, Prostaglandin G/H synthase 1; test: Inhibition of sheep COX1 pre-incubated for 5 mins before arachidonic acid substrate addition in presence of ethanol by peroxidase activity detection based oxygen electrode assay

Cc1cccnc1NC(=O)C(C)c1ccc(CC(C)C)cc1 (configuration not stated)
IC50 [1]: 66 µM
IC50 [2]: 20 µM
IC50 [3]: 170 µM
IC50 [4]: 0.5 µM
inhibition [5]: 30%
IC50 [6]: 60 µM
IC50 [7]: 240 µM
